Here are results for 76 compounds from PubChem BioAssay AID651572 (The Scripps Research Institute Molecular Screening Center, 2012).

In all, about 360,000 compounds went through this assay and about 950 (0.26%) were called active.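 The calls were made as follows: active = inhibition above a per-plate limit, mean inhibition of low control wells plus 3 SD (cut at about 25% in these data); inactive = the rest.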 The entries come from a sample that favours actives as a whole.

Chain of ADP-ribosylation factor GTPase-activating protein 1 (Rattus norvegicus) (Q62848 1-136 limits assumed): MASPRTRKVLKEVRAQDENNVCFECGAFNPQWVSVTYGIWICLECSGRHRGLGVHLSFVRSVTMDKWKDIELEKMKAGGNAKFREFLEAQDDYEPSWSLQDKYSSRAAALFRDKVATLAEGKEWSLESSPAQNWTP

The target in the test is ADP-ribosylation factor GTPase-activating protein 1 (Rattus norvegicus) (UniProt Q62848). In words: inhibitors of rat ARFGAP1 GAP activity, primary screen, biochemical, fluorescence polarization, GDP tracer (AID 651572).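 Also: 0% = DMSO wells with enzyme and 100% = wells lacking Arfgap1.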 As to conditions: Arfgap1-stimulated ARF1 GTP hydrolysis, GDP FP detection; at 16.5 µM; active compounds read high. The method in brief:
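Assay system: Rat Arfgap1 GAP domain (His6, aa 1-136), purified enzyme | Buffer or medium: HEPES 25 mM pH 7.5, NaCl 150 mM, MgCl2, DTT | Schedule: GTP hydrolysis reaction 2 h at 25 °C | Signal: FP of antibody-bound GDP Alexa 633 tracer, ex 620/em 688 nm | Measure: Percent inhibition of Arfgap1-stimulated GTP hydrolysis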
As a reminder, the inhibition is the change of the read-out against control, counted positive when it falls. With `Oc1cccc2ccc(/C=C/c3ccc(Br)s3)nc12`, the inhibition is 9.22% (inactive).
Take `COC(=O)C1=C(C)N(Cc2ccccc2C(F)(F)F)C(=NCc2ccc(OC)cc2)NC1c1cccc(C(F)(F)F)c1` (stereo unspecified): the inhibition was 10.9% (inactive).
As for `CC(=O)c1ccc(S(=O)(=O)NCC2CCN(C(=O)C(=O)c3cccs3)CC2)cc1`, the inhibition is 0.05% (inactive).
To `O=C(O)Cn1cnc2c(NCc3ccccc3)ncnc21` belongs -10.7% (inactive).
To `CN1C(=O)C(Br)(Br)CC1c1cccnc1` (stereo unspecified) belongs 15.5% (inactive); to `N#Cc1cccc(C(=O)NCC2CCN(C(=O)C(=O)c3cc4ccccc4o3)CC2)c1`, 8.35% (inactive).
Regarding `O=C(C(=O)N1CCC(CNC(=O)c2cccnc2Cl)CC1)c1cccs1`, the inhibition is 12.7% (inactive).
Regarding `O=C(NCc1ccccc1)[C@@H]1CCCN1C(=O)[C@@H](NS(=O)(=O)c1ccc(F)cc1F)C1CCCCC1`, the inhibition was 2.51% (inactive).
To `Nc1ccc(S(=O)(=O)Nc2nccc(/C=C/c3ccc(Br)s3)n2)cc1` belongs 33.6% (active).
As for `CC1CCc2[nH]c3ccc(C(=O)N(C)CC(=O)Nc4cccc(F)c4)cc3c2C1` (stereo unspecified), the inhibition was 28% (active).
Regarding `COc1ccc(NC(=O)c2cn(-c3ccccc3)nc2SC)cc1`, the inhibition was 25.1% (active).
To `Cc1ccccc1C(=O)N[C@H](C(=O)N1CCC[C@H]1C(=O)NCc1ccccc1)C(C)C` belongs -4.95% (inactive).
Turning to `COc1ccc(N2CCN(C(c3cc4ccc(C)cc4[nH]c3=O)c3nnnn3C3CCCC3)CC2)cc1` (stereo unspecified), the inhibition was 7.55% (inactive).
To `Cc1cc(OC(=O)NCCc2ccc(F)cc2)ccc1F` belongs 17% (inactive).
To `CCc1ccc(C2=CC(=O)CC(C)(C)C2=O)cc1` belongs 5.54% (inactive).
To `CCC(=C/c1sc2ccc3ccccc3c2[n+]1C)/C=C1\Sc2ccc3ccccc3c2N1C` belongs 39.3% (active); to `COc1ccc(NC(=O)N(C)C[C@@H]2OCCCC[C@@H](C)Oc3ccc(NC(=O)NC4CCCCC4)cc3C(=O)N([C@H](C)CO)C[C@@H]2C)cc1`, -0.56% (inactive).
Take `COC(=O)C1=C(C)N(Cc2ccc(C(F)(F)F)cc2)C(=NCc2ccccc2)NC1c1ccccc1C(F)(F)F` (stereo unspecified): the inhibition is 9.08% (inactive).
To `COc1ccc(S(=O)(=O)Nc2ccc3c(c2)C(=O)N([C@H](C)CO)C[C@H](C)[C@@H](CN(C)C)OCCCC[C@H](C)O3)cc1` belongs 1.2% (inactive).
Take `CC(C)(C)C(c1nc2ccccc2[nH]1)n1c(Cc2csc3ccccc23)nc2ccccc21` (stereo unspecified): the inhibition is 0.81% (inactive).
To `COC(=O)c1c(-c2ccc(OC)cc2)c2c(c3c4ccccc4n(S(=O)(=O)c4ccc(C)cc4)c13)C(=O)N(C)C2` belongs 2.2% (inactive).
Turning to `COc1ccc(C)cc1NC(=O)CSc1ccc(Cl)cc1`, the inhibition is -5.43% (inactive).
To `COc1ccc(C(N)c2csc(NC(=O)Nc3cccc(C(F)(F)F)c3)n2)cc1` (stereo unspecified) belongs 26.1% (active).
As for `Cc1cc(Br)cn2c(Cc3ccccc3C(F)(F)F)c(-c3ccc(C#N)cc3)nc12`, the inhibition is -8.18% (inactive).
For the compound `COc1cccc(-c2cc(CNC(=O)[C@@H](Cc3ccccc3)NC(=O)[C@H]3O[C@@H](n4cnc(C(N)=O)n4)[C@H](O)[C@@H]3O)no2)c1`, the inhibition is -9.08% (inactive).
To `O=C(CN1CCN(c2ccc(Cl)cc2)CC1)NCc1cccs1` belongs -5.05% (inactive); to `COc1ccccc1OCC(=O)OCc1cc(-c2ccco2)on1`, -14.7% (inactive); to `COC(=O)[C@H](CC(C)C)NS(=O)(=O)c1c(F)cccc1F`, 4.12% (inactive).
To `CCCN(CC(=O)Nc1ccccc1C)C(=O)c1ccc2[nH]c3c(c2c1)CC(C)CC3` (stereo unspecified) belongs 11.3% (inactive).
To `O=C(O)c1ccc(S(=O)(=O)N2CCOCC2)o1` belongs -3.82% (inactive); to `COc1ccccc1OCC(=O)OCn1c(SC)nnc(C)c1=O`, 25.6% (active).
As for `Nc1ncnc2c1ncn2C1OC(CO)CC1O` (stereo unspecified), the inhibition is 3.3% (inactive).
To `COc1ccc(/C=C2\SC(=S)N(CCCC(=O)NC3CCCC3)C2=O)cc1OC` belongs 25.1% (active); to `COC(=O)[C@]12C[C@H](CC(=O)N3CCN(C(=O)C4CC4)CC3)C(=O)N(Cc3ccc4c(c3)OCO4)C1=C[C@H](C(C)(C)C)O[C@@H]2C`, 11.2% (inactive).
Take `C=CCSc1nnc(N2C(=O)C(O)=C(C(=O)c3ccco3)C2c2ccc(F)cc2)s1` (stereo unspecified): the inhibition was -2.87% (inactive).
To `O=C(NCc1ccccc1)[C@@H]1CCCN1C(=O)[C@H]1CCCN1C(=O)c1cccc(Cl)c1` belongs 9.96% (inactive); to `Cc1nnc(SCCCn2c(N3CCCCC3)nc3c2c(=O)[nH]c(=O)n3C)s1`, -8.33% (inactive).
For the compound `CCCCOCC1CN(CCCC)S(=O)(=O)c2c(Oc3ccc(F)cc3)cccc2O1` (stereo unspecified), the inhibition is -16.2% (inactive).
To `COc1ccc(NC(=O)c2ccc(C#CC(C)(C)O)cc2)cc1` belongs -7.91% (inactive).
To `CC(C)[C@H]1COCCS(=O)(=O)N1Cc1ccccc1-c1cccc2c1sc1ccccc12` belongs -9.36% (inactive); to `COc1ccc(CNC(=O)C2CCN(C(=O)c3ccccc3)CC2)cc1`, -4.15% (inactive).
Turning to `Cc1[nH]c2ccccc2c1CC(=O)Nc1ccc(Nc2cccnc2)c(-c2cccc(Cl)c2)c1`, the inhibition is 16.8% (inactive).
Take `COc1ccc(-c2ccc3c(n2)CCCN3S(=O)(=O)c2ccc(C)cc2)cc1`: the inhibition was -4.31% (inactive).
For `O=C1Nc2ccccc2C1=NN=Cc1ccco1`, the inhibition is 18.3% (inactive).
For `COC(=O)[C@]12C[C@H](CC(=O)NCCc3ccccc3OC)C(=O)N(Cc3ccccc3)C1=C[C@H](C(C)C)O[C@@H]2C1CC1`, the inhibition is -5.59% (inactive).
In the case of `COc1ccc(/C=C/C(=O)OCC(=O)NC2CCCCCC2)cc1OC`, the inhibition is -8.52% (inactive).
To `CCOC(=O)c1ccc(Nc2cc3ccccc3c(=O)[nH]2)cc1` belongs 25.9% (active).
To `CCOC(=O)Cn1c2c(n(-c3ccc(F)cc3)c1=O)C=C(c1ccccc1)[C@@H](C)C(C(=O)N(C)C1CCCCC1)=C2` belongs -3.57% (inactive).
With `COc1ccc(-c2cc3nc(NCCOc4ccccc4)ccn3n2)cc1`, the inhibition was 22.7% (inactive).
To `COc1ccc(C(O)c2nc(-c3ccc(OC)nc3)cs2)cc1` (stereo unspecified) belongs 6.07% (inactive); to `COC(=O)N1Cc2ccnnc2CC1c1ccccc1Br` (stereo unspecified), 0.38% (inactive).
`OC(c1ccccc1)(c1ccccc1)C1CCN(CCCOc2ccc(-c3ccsc3)cc2)CC1`: the inhibition was 15.6% (inactive).
To `COc1cccc(CNc2nc(NCc3cccs3)nc3ccsc23)c1` belongs 2.65% (inactive); to `COc1ccc(C(CNC(=O)c2ccc(S(=O)(=O)Nc3ccccc3C)cc2)N2CCOCC2)cc1` (stereo unspecified), -2.87% (inactive); to `O=C(NCc1ccccc1)[C@H]1CCCN1C(=O)[C@H]1CCCN1C(=O)c1cc(F)cc(F)c1`, -2.81% (inactive).
To `CCCc1nc2oc3c(OCC)ncnc3c2c2c1COC(C)(C)C2` belongs 16.9% (inactive); to `S=C(NCc1cccs1)Nc1ccc(Cl)cc1`, 28.2% (active); to `COC(=O)C1=C(C)N(Cc2ccccc2C(F)(F)F)C(=NCc2ccc(C(F)(F)F)cc2)NC1c1ccc(F)cc1` (stereo unspecified), 16.5% (inactive).
For the compound `Cc1cc(N2CCN(C(=O)OC(C)(C)C)C[C@H]2C)ccc1N1CCN(Cc2ccccc2)[C@H](C)C1`, the inhibition was 1.76% (inactive).
To `COc1ccc(-n2nc3c(N4CCC(C(=O)NCc5ccccc5)CC4)nnc(C)c3c2C)cc1` belongs 26.9% (active).
As to `Nc1ncnc2c1ncn2[C@@H]1O[C@H](C(=O)N[C@@H](CCc2ccccc2)C(=O)N2CCCN(Cc3cccs3)CC2)[C@@H](O)[C@H]1O`, the inhibition was -6.61% (inactive).
Turning to `COc1ccc(-c2csc(Nc3ccc(O)cc3)n2)cc1`, the inhibition is 24.8% (active).
To `O=C(N[C@H](Cc1ccccc1)C(=O)N1CCCN(Cc2cccs2)CC1)[C@H]1O[C@@H](n2ccc(=O)[nH]c2=O)[C@H](O)[C@@H]1O` belongs 17.7% (inactive); to `NC(c1csc(NC(=O)Nc2cccc(C(F)(F)F)c2)n1)C1CCCCC1` (stereo unspecified), 10.7% (inactive).
As for `Nc1ncnc2c1ncn2[C@@H]1O[C@H](C(=O)N[C@@H](CCc2ccccc2)C(=O)NCC(=O)N2CCOCC2)[C@@H](O)[C@H]1O`, the inhibition is -17.3% (inactive).
As to `COC(=O)CSc1ncnc2c1cnn2-c1ccc(C)cc1C`, the inhibition was 8% (inactive).
To `Cc1cc2c(nc1C)CCCN2C` belongs -0.08% (inactive); to `COC(=O)c1ccc(CN2C(=O)[C@]3(OCCC=C[C@H]3C)c3c(Br)cccc32)cc1`, 13.2% (inactive); to `COc1ccccc1Cc1c(-c2ccc(F)cc2)nc2ccc(C)cn12`, 4.94% (inactive).
On to `COC(=O)c1c(-c2ccc(OC)cc2)c2c(c3c4cc(OC)ccc4n(S(=O)(=O)c4ccc(F)cc4)c13)C(=O)N(C)C2`, for which the inhibition was -3.49% (inactive).
Turning to `CC1(C)Cc2nc3sc4c(SCC(=O)NC(c5ccccc5)c5ccccc5)ncnc4c3cc2CO1`, the inhibition was -6.88% (inactive).
To `Nc1nc2c(ncn2[C@@H]2O[C@H](C(=O)N[C@@H](Cc3ccccc3)C(=O)NCc3ccccc3)[C@@H](O)[C@H]2O)c(=O)[nH]1` belongs -1.71% (inactive).
Consider `C#CCNC(=O)C1=C[C@@H](c2ccccc2)[C@H](CCCO)[C@@H](OCC)O1`, for which the inhibition was 0.84% (inactive).
To `C#CCN([C@@H](C)C(=O)OCC)S(=O)(=O)c1ccc(Br)cc1F` belongs -5.91% (inactive); to `CC(C)[C@@H](C)/C=C/[C@@H](C)[C@H]1CC[C@@H]2[C@]1(C)CCC1[C@]23C=C[C@]2(C[C@@H](O)CC[C@]12C)N(c1ccc([N+](=O)[O-])cn1)O3` (stereo partly specified), 2.09% (inactive); to `O=C1[C@@H](c2ccccc2)[C@@H](c2ccccc2)N1c1ccccc1`, -3.37% (inactive).
